Results reported in ChEMBL document CHEMBL3045116, “Synthesis and biological evaluation of 2-(5-substituted-1-((diethylamino)methyl)-2-oxoindolin-3-ylidene)-N-substituted-hydrazinecarbothioamides” (Med Chem Res, 2013).

Experiments:
[1] = tested on: Candida albicans; test: Antifungal activity against Candida albicans assessed as growth inhibition at 50 ug/ml by cup-plate method (reference value: 8 to 10 mm); format: functional; settings: read-out: DIZ
[2] = tested on: Aspergillus niger; test: Antifungal activity against Aspergillus niger assessed as growth inhibition at 50 ug/ml by cup-plate method (reference value: 8 to 10 mm); format: functional; settings: read-out: DIZ
[3] = tested on: Influenza B virus; test: Antiviral activity against Influenza B virus infected in MDCK cells assessed as reduction of virus-induced cytopathic effect after 3 days by colorimetric formazan-based MTS assay; format: functional, organism-based; settings: 72 h
How it was run: (§1)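 Confluent cell monolayers were infected with 100 CCID50 of virus, and serial dilutions of compound were added at the time of infection.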

[4] = tested on: Influenza A virus H3N2; test: Antiviral activity against Influenza A virus H3N2 infected MDCK cells assessed as reduction of virus-induced cytopathic effect after 3 days by colorimetric formazan-based MTS assay; format: functional, organism-based; settings: 72 h; how it was run: as §1
[5] = tested on: Influenza A virus; test: Antiviral activity against Unidentified Influenza A virus (H1N1) infected MDCK cells assessed as reduction of virus-induced cytopathic effect after 3 days by colorimetric formazan-based MTS assay; format: functional, organism-based; settings: 72 h; how it was run: as §1
[6] = Cytotoxicity against MDCK cells assessed as change in cellular morphology; format: cell-based, Canis lupus familiaris; settings: dog, MDCK cells
How it was run: (§2)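 Uninfected cells were exposed to compound in parallel with the antiviral cultures. The read-out is the minimum cytotoxic concentration that causes a microscopically detectable alteration of normal cell morphology.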

[7] = tested on: Coxsackievirus B4; test: Antiviral activity against Human coxsackievirus B4 infected African green monkey Vero cells assessed as reduction of virus-induced cytopathic effect after 3 days by colorimetric formazan-based MTS assay; format: functional, organism-based; settings: Enterovirus B, 72 h; how it was run: as §1
[8] = tested on: Respirovirus muris; test: Antiviral activity against Sendai virus infected African green monkey Vero cells assessed as reduction of virus-induced cytopathic effect after 3 days by colorimetric formazan-based MTS assay; format: functional, organism-based; settings: 72 h
[9] = tested on: Mammalian orthoreovirus 1; test: Antiviral activity against Mammalian orthoreovirus 1 infected African green monkey Vero cells assessed as reduction of virus-induced cytopathic effect after 3 days by colorimetric formazan-based MTS assay; format: functional, organism-based; settings: Mammalian orthoreovirus 1, Vero, 72 h
How it was run: (§3)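 Cells grown to confluency in 96-well plates ([…], Vero for lines 9–10) were infected with 100 CCID50 of virus, and serial compound dilutions were added at infection. Plates were incubated at 37 °C for 3 days, until complete CPE appeared in untreated virus controls.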

[10] = tested on: Human respirovirus 3; test: Antiviral activity against Human parainfluenza virus 3 infected African green monkey Vero cells assessed as reduction of virus-induced cytopathic effect after 3 days by colorimetric formazan-based MTS assay; format: functional, organism-based; settings: Human respirovirus 3, Vero, 72 h; how it was run: as §3
[11] = Cytotoxicity against Chlorocebus aethiops (African green monkey) Vero cells assessed as change in cellular morphology; format: cell-based; settings: chlorocebus sabaeus
[12] = tested on: Respiratory syncytial virus; test: Antiviral activity against Respiratory syncytial virus infected human HeLa cells assessed as reduction of virus-induced cytopathic effect after 3 days by colorimetric formazan-based MTS assay; format: functional, organism-based; settings: 72 h; how it was run: as §1
[13] = tested on: Vesicular stomatitis virus; test: Antiviral activity against Vesicular stomatitis virus infected human HeLa cells assessed as reduction of virus-induced cytopathic effect after 3 days by colorimetric formazan-based MTS assay; format: functional, organism-based; settings: 72 h; how it was run: as §1
[14] = tested on: Coxsackievirus B4; test: Antiviral activity against Human coxsackievirus B4 infected human HeLa cells assessed as reduction of virus-induced cytopathic effect after 3 days by colorimetric formazan-based MTS assay; format: functional, organism-based; settings: Enterovirus B, 72 h; how it was run: as §1
[15] = (§4) Cytotoxicity against Homo sapiens (human) HeLa cells assessed as change in cellular morphology; format: cell-based; settings: HeLa cells; how it was run: as §2
[16] = tested on: Vesicular stomatitis virus; test: Antiviral activity against Vesicular stomatitis virus infected human HEL cells assessed as reduction of virus-induced cytopathic effect after 3 days by colorimetric formazan-based MTS assay; format: functional, organism-based; settings: 72 h; how it was run: as §1
[17] = tested on: Vaccinia virus; test: Antiviral activity against Vaccinia virus infected human HEL cells assessed as reduction of virus-induced cytopathic effect after 3 days by colorimetric formazan-based MTS assay; format: functional, organism-based; settings: Orthopoxvirus vaccinia, 72 h; how it was run: as §1
[18] = tested on: Human alphaherpesvirus 2; test: Antiviral activity against Human herpesvirus 2 strain G infected human HEL cells assessed as reduction of virus-induced cytopathic effect after 3 days by colorimetric formazan-based MTS assay; format: functional, organism-based; settings: Human alphaherpesvirus 2, strain G, 72 h; how it was run: as §1
[19] = Cytotoxicity against Homo sapiens (human) HEL cells assessed as change in cellular morphology; format: cell-based
[20] = tested on: Salmonella typhi; test: Antibacterial activity against Salmonella enterica subsp. enterica serovar Typhi assessed as growth inhibition at 50 ug/ml by cup-plate method (reference value: 8 to 10 mm); format: functional; settings: read-out: DIZ
[21] = tested on: Proteus vulgaris; test: Antibacterial activity against Proteus vulgaris assessed as growth inhibition at 50 ug/ml by cup-plate method (reference value: 8 to 10 mm); format: functional; settings: read-out: DIZ
[22] = tested on: Escherichia coli; test: Antibacterial activity against Escherichia coli assessed as growth inhibition at 50 ug/ml by cup-plate method (reference value: 8 to 10 mm); format: functional; settings: read-out: DIZ
[23] = tested on: Bacillus subtilis; test: Antibacterial activity against Bacillus subtilis assessed as growth inhibition at 50 ug/ml by cup-plate method (reference value: 8 to 10 mm); format: functional; settings: read-out: DIZ
[24] = tested on: Klebsiella pneumoniae; test: Antibacterial activity against Klebsiella pneumoniae assessed as growth inhibition at 50 ug/ml by cup-plate method (reference value: 8 to 10 mm); format: functional; settings: read-out: DIZ
[25] = tested on: Staphylococcus aureus; test: Antibacterial activity against Staphylococcus aureus assessed as growth inhibition at 50 ug/ml by cup-plate method (reference value: 8 to 10 mm); format: functional; settings: read-out: DIZ
[26] = tested on: CCRF-CEM; test: Cytotoxicity against Homo sapiens (human) CEM cells assessed as growth inhibition after 72 hr by coulter counter analysis; format: functional, cell-based
How it was run: (§5)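 Cells in growth medium were allowed to proliferate with variable compound amounts at 37 °C in a humidified CO2 atmosphere. Incubation ran 48 h for L1210, 72 h for CEM and 96 h for HeLa. Cells were then counted with a Coulter counter.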

[27] = tested on: L1210; test: Cytotoxicity against Mus musculus (mouse) L1210 cells assessed as growth inhibition after 48 hr by coulter counter analysis; format: functional, cell-based; settings: L1210, 48 h; how it was run: as §5
[28] = tested on: Punta Toro virus; test: Antiviral activity against Punta Toro virus infected in African green monkey Vero cells assessed as reduction of virus-induced cytopathic effect after 3 days by colorimetric formazan-based MTS assay; format: functional, organism-based; settings: 72 h; how it was run: as §1
[29] = tested on: HeLa; test: as §4; format: cell-based; settings: hela; how it was run: as §2
[30] = tested on: Felid alphaherpesvirus 1; test: Antiviral activity against Felid herpesvirus 1 infected cat CRFK cells assessed as reduction of virus-induced cytopathic effect after 3 days by colorimetric formazan-based MTS assay; format: functional, organism-based; settings: Felid alphaherpesvirus 1, CRFK, 72 h; how it was run: as §3
[31] = tested on: Feline infectious peritonitis virus; test: Antiviral activity against Feline Infectious peritonitis virus infected cat CRFK cells assessed as reduction of virus-induced cytopathic effect after 3 days by colorimetric formazan-based MTS assay; format: functional, organism-based; settings: Alphacoronavirus 1, CRFK, 72 h; how it was run: as §1
[32] = Cytotoxicity against Felis catus (cat) CRFK cells assessed as change in cellular morphology; format: cell-based; settings: CRFK cells; how it was run: as §2
[33] = tested on: Human alphaherpesvirus 1; test: Antiviral activity against acyclovir-resistant thymidine kinase negative Human herpesvirus 1 strain KOS infected human HEL cells assessed as reduction of virus-induced cytopathic effect after 3 days by colorimetric formazan-based MTS assay; format: functional, organism-based; settings: Human alphaherpesvirus 1, KOS, 72 h; how it was run: as §1

OC(Cn1cncn1)(Cn1cncn1)c1ccc(F)cc1F [FLUCONAZOLE]
zone of inhibition at 50 µg/mL [1]: 31 mm | zone of inhibition at 50 µg/mL [2]: 31 mm

NC(=O)c1ncn([C@@H]2O[C@H](CO)[C@@H](O)[C@H]2O)n1 [RIBAVIRIN]
EC50 [3]: 8.4 µM | EC50 [4]: 6.8 µM | EC50 [5]: 11.5 µM | MCC [6]: ≥ 100 µM | EC50 [7]: > 250 µM | EC50 [8]: > 250 µM | EC50 [9]: > 250 µM | EC50 [10]: 50 µM | MCC [11]: > 250 µM | EC50 [12]: 4.6 µM | EC50 [13]: 12.1 µM | EC50 [14]: 28.5 µM | CC50 [15]: > 250 µM | MCC [15]: > 250 µM

Nc1nc2c(ncn2COCCO)c(=O)[nH]1 [ACYCLOVIR]
EC50 [16]: > 250 µM | EC50 [17]: > 250 µM | EC50 [18]: 0.7 µM | MCC [19]: > 250 µM

CC1COc2c(N3CCN(C)CC3)c(F)cc3c(=O)c(C(=O)O)cn1c23 (centres undefined) [OFLOXACIN]
zone of inhibition at 50 µg/mL [20]: 31 mm | zone of inhibition at 50 µg/mL [21]: 31 mm | zone of inhibition at 50 µg/mL [22]: 31 mm | zone of inhibition at 50 µg/mL [23]: 31 mm | zone of inhibition at 50 µg/mL [24]: 31 mm | zone of inhibition at 50 µg/mL [25]: 31 mm

N[C@@H](Cc1ccc(N(CCCl)CCCl)cc1)C(=O)O
IC50 [26]: 2.2 µM | IC50 [27]: 3.2 µM

Nc1ncnc2c1ncn2C[C@H](O)CO [(S)-DHPA]
EC50 [28]: > 250 µM | EC50 [7]: > 250 µM | EC50 [8]: > 250 µM | MCC [11]: > 250 µM | EC50 [12]: > 250 µM | EC50 [13]: > 250 µM | EC50 [14]: > 250 µM | MCC [15]: > 250 µM | CC50 [29]: > 250 µM

Nc1nc2c(ncn2COC(CO)CO)c(=O)[nH]1 [GANCICLOVIR]
EC50 [30]: 7.3 µM | EC50 [31]: > 100 µM | CC50 [32]: > 100 µM | EC50 [33]: ≥ 20 µM | EC50 [16]: > 100 µM | EC50 [17]: > 100 µM | EC50 [18]: 0.07 µM | MCC [19]: > 100 µM

O=c1[nH]c(=O)n([C@H]2C[C@H](O)[C@@H](CO)O2)cc1/C=C/Br [BRIVUDINE]
EC50 [33]: > 250 µM | EC50 [16]: > 250 µM | EC50 [17]: 29 µM | MCC [19]: > 250 µM
